# The entries come from a sample that favours hits as a whole.
# XBP1 UPR activ – activators of adaptive arm of unfolded protein response (XBP1) | activation, % at 20 µM | AID 463104 | 330,000 compounds, 0.33% hits | CHO-XBP1 luciferase reporter, IRE1-XBP1 UPR activation, luminescence; percent of tunicamycin response, DMSO as zero;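 active = versus positive control, 20 µM dose yields 30% or more activation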;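 note: 100% = tunicamycin at 10 µg/mL and 0% = DMSO only wells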
#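 Material: CHO-XBP1 cells stably carrying IRE1-XBP1-driven luciferase reporter | Medium: F12 with 10% serum | Compound dosing: 20 µM single concentration, DMSO 1% | Incubation: Overnight seeding at 37 °C, 6 h compound treatment at 37 °C | Detection: Steady-Glo luminescence read | Read-out basis: % activation of reporter signal versus tunicamycin and DMSO controls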
# Dynein cargo inh – blocks dynein driven cargo transport along microtubules | 220,000 compounds, 0.47% hits | 3617.4 mouse cells, GR-EGFP nuclear translocation imaging; test concentration mostly 20 µM; stimulated with dexamethasone, 1 µM; stronger effect = lower value | z-score, hits read low;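 active = plate z-score of nuclear minus cytoplasmic receptor signal below a set negative limit, without overly bright fluorescence or cell loss, cut at about -3.5 in these data, passing the limit was not always enough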;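 note: z-score of nuclear minus cytoplasmic ring GR-EGFP intensity difference per well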
#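 Also added – dexamethasone, 1.0 µM final · Buffer or medium – tet-free, stripped-serum medium · Schedule – induction 48 h, compound 1 h, agonist 30 min · Detection – formaldehyde fixation, Hoechst nuclear stain, 10x automated fluorescence imaging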
# T cruzi repl – blocks replication of Trypanosoma cruzi. 300,000 compounds, 1.4% hits. AID 1885. inhibition, % (no concentration beside the values). T. cruzi beta-gal in NIH3T3, luminescence, 90 h;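 active = mean inhibition across valid replicates above about 55%, limit read from the data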;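 note: signal also drops with host cell toxicity which is not excluded here; 0% = plate median of DMSO wells and 100% = zero luminescence signal; higher percent means less beta-gal luminescence so fewer parasites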
#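 System: mouse NIH/3T3 fibroblasts infected with β-gal-expressing T. cruzi Tulahuen C4 / Input: NIH/3T3 cells, 5,000 per well / Buffer or medium: Low-serum DMEM with 2% FBS / Probe or stimulus: 5000 reporter trypomastigotes per well / Schedule: ≥90 h infection period, 3 h prior cell attachment / Measured by: GalScreen luminescence, 60 min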
# L major viab – inhibitors of Leishmania major promastigote growth; Leishmania major promastigotes, resazurin fluorescence viability; inhibition, % at 10 µM; 200,000 compounds, 9% hits; AID 1063; in the data active = inhibition above about 50%;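 note: promastigotes grown with compound for 44 hours at 28 °C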
# UPR CHOP act – activators of apoptotic arm of unfolded protein response (CHOP); 330,000 compounds, 0.34% hits; AID 449763; CHO-CHOP luciferase reporter, UPR activation, luminescence; percent of tunicamycin response over DMSO baseline; activation, % at 10 µM;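 active = at 10 µM dose, activation of 40% or more, normalized to positive control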;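 note: 100% = tunicamycin at 10 µg/mL and 0% = DMSO alone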
#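 Test system: CHO CHOP reporter cells. Input: 500 CHO-CHOP cells per well. Medium: F12 with 10% FBS. Technique: luciferase luminescence. Measure: percent activation relative to tunicamycin control. Dosing: 10 µM compound, 0.5% DMSO. Timing: 16-18 h cell attachment, then 6 h compound exposure, 37 °C.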
# CHOP inhibitor – inhibitors of CHOP induction in ER stress response | CHO-K1 CHOP-promoter luciferase, tunicamycin-induced, 15-18 h | inhibition, % at 10 µM | 220,000 compounds, 3.8% hits;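 active = compounds that reduced the stress-induced luciferase reporter signal by more than about 70% of percent inhibition, limit read from the data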;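 note: 0% = tunicamycin plus vehicle and 100% = wells without tunicamycin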
# * = called active by the depositor; x = no result shown.
SMILES,XBP1 UPR activ,Dynein cargo inh,T cruzi repl,L major viab,UPR CHOP act,CHOP inhibitor
COC(=O)C1=Cc2cc(OC)cc([N+](=O)[O-])c2OC1N1CCOCC1 (stereo not drawn),-2,x,33,x,-1,x
O=C(NCc1nnnn1-c1ccc(F)c(F)c1)c1cc2ccccc2o1,-4,x,-14,x,1,x
CCCCc1nc(SCC(=O)N2CCCC2)c2c(=O)n(C)c(=O)n(C)c2n1,-6,x,15,x,1,x
Cc1ccc(C(C)(C)C)c(OCCCn2ccnc2)c1,-3,0.21,34,43,-2,-8
CCN(CC(=O)Nc1ccccc1Br)C1CCCCC1,1,1.2,8,12,1,73*
COc1ccc(-c2cc(C(=O)N3CCN(C(c4ccccc4)c4ccccc4)CC3)no2)cc1,3,0.11,36,3,-1,x
COc1cc2c3c(c1)C(C)=CC(C)(C)N3C(=O)C2=O,12,0.017,-3,56*,2,-43
CC(=O)Nc1ccc(N2C(=O)CSC2c2ccccc2[N+](=O)[O-])cc1 (stereo not drawn),1,0.34,-14,-1,1,0
CC1CCc2nc(/C(C#N)=C/c3ccncc3)sc2C1 (stereo not drawn),3,-0.16,26,53*,7,3
Cn1c(=O)c2c(nc(NCCCN3CCOCC3)n2Cc2ccc(Cl)cc2)n(C)c1=O,4,0.1,-18,58*,-1,x
CC(C)Oc1cccc(C(=O)Nc2ccc(CN3CCOCC3)cc2)c1,-2,-0.44,3,79*,0,51
Cc1ccc(N2C(=O)NC(C(F)(F)F)(C(F)(F)F)C3=C2CC(C)(C)CC3=O)cc1,-1,-0.31,19,51*,0,4
Cc1ccc(-c2ccc(/C=C3\SC(N4CCOCC4)=NC3=O)o2)cc1,0,-0.54,66*,29,2,-21
Cc1noc(C)c1COc1ccccc1C(=O)N(C)CC(=O)Nc1ccc(F)c(F)c1F,3,x,x,x,3,x
COc1ccccc1NS(=O)(=O)c1cccc(NC(=O)CCNC(=O)c2ccccc2OC)c1,-2,x,x,x,-1,x
Cc1nc2c(C)cccn2c(=O)c1NC(=O)c1ccc2c(c1)OCO2,4,x,-13,x,-1,x
Cc1ccc(Nc2ncnc3ccccc23)cc1,-4,-0.14,-8,36,3,3
Cc1cccc(NC(=O)Nc2ccc(C)cc2Br)c1,5,-0.67,12,-3,4,90*
COc1cc(C(CCN2CCCC2)c2c(OC)cc(OC)c3ccc(=O)oc23)cc(OC)c1OC (stereo not drawn),0,0.39,11,x,-2,22
Cc1ccc(N(CC(=O)NC(C)c2ccccc2)S(=O)(=O)c2cccs2)cc1 (stereo not drawn),-3,0.24,7,89*,-2,36
C[C@H](CO)N1C[C@H](C)[C@@H](CN(C)Cc2ccccc2)Oc2c(NS(=O)(=O)c3cn(C)cn3)cccc2C1=O,0,x,x,x,1,x
COc1ccc(NC(=S)Nc2ccc3snnc3c2)cc1,4,-0.049,-2,54*,4,-15
CN(C)/N=C/C=C1\CC/C(=C\c2ccc(Br)cc2)C1=O,0,-0.56,-6,77*,2,-20
Cc1ccc(N2CC(C(=O)N/N=C/c3cccc([N+](=O)[O-])c3)CC2=O)cc1 (stereo not drawn),1,-0.52,10,0,1,47
CCC(C)NCCOCCOc1ccc(Cl)c(C)c1C (stereo not drawn),1,-0.33,59*,98*,0,-4
CSCCC(NC(=O)c1ccco1)C(=O)NCC(C)(C)N1CCOCC1 (stereo not drawn),-2,x,x,x,0,x
CCc1ccc(NC(=O)N(Cc2cccnc2)Cc2ccco2)cc1,-2,0.48,x,90*,-1,8
N#CC1=C(N)NC(SCc2ccc(Br)cc2)=C(C#N)C12CCCCC2,1,-0.51,66*,98*,-2,93*
